The list is not random: actives were taken first. Their share in the collection is about 4.6%.
TAAR1 ag – human TAAR1 agonists, primary screen, Fluo-8 calcium fluorescence, CHO RD-HGA16 cells; Trace amine-associated receptor 1 (Homo sapiens), Q96RJ0; vehicle wells 0%, saturating PEA agonist 100%; activation, % at 3 µM; 360,000 tested, 0.99% active;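 active = activation above the mean activation of all test compounds in the run plus 3 SD, cut at about 38% in these data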
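Assay system – CHO-derived RD-HGA16 cells with stable Gα16 and human TAAR1 · Compound dosing – one-point dosing at 3 µM (nominal) · Incubation – 17-24 h seeding, 75 min 37 °C dye, 30 min RT · Measured by – kinetic Fluo-8 calcium fluorescence · Control set – DMSO vehicle as 0%, PEA at EC100 as 100% · Repeats – single well for each compound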
GPR7 antagonist – GPR7 receptor antagonists, primary screen, cell-based, fluorescence, single concentration. 290,000 tested, 1.1% active. GPR7-expressing cells, fluorescence antagonist assay. Neuropeptides B/W receptor type 1 (Homo sapiens), P48145. inhibition, % at 4.4 µM; in the data active = inhibition above about 16%, passing the limit was not always enough;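 also: cells stimulated with the agonist NPW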
Target sequence (P48145 whole entry, looked up): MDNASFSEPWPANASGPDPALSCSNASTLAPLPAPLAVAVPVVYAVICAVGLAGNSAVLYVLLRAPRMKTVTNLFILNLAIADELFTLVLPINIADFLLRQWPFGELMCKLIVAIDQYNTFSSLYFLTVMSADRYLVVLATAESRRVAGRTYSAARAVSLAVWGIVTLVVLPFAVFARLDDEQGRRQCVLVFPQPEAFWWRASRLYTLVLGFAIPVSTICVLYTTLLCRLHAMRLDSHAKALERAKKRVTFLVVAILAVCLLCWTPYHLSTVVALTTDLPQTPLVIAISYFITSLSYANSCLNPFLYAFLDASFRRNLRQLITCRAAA
CHO parental Ca – ATP-evoked calcium signal inhibitors, parental CHO, primary screen, counter-screen for OX1R antagonist project, cell-based, fluorescence, Fluo-8 calcium dye | 330,000 tested, 0.63% active | parental CHO-K1, ATP-induced calcium, Fluo-8 fluorescence | inhibition, % at 5.6 µM | AID 463079, 2010;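 active = inhibition above that plate's mean sample inhibition plus 3 SD, cut at about 26% in these data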
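Material: Parental CHO cells | Reagent: ATP | Compound dosing: Single nominal dose of 5.6 µM per compound | Detection: Intracellular calcium via Fluo-8 no-wash fluorescent dye | Read-out: % inhibition of ATP-induced calcium mobilization | Benchmarks: Low control ATP plus DMSO, high control DMSO only | Replicates: Singlicate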
TAAR1 antagonist – human TAAR1 antagonists, primary screen, Fluo-8 calcium fluorescence, CHO RD-HGA16 cells. Trace amine-associated receptor 1 (Homo sapiens), Q96RJ0. antagonist. inhibition, % at 3 µM. 360,000 tested, 1.5% active;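 active = inhibition above a per-plate cutoff, the mean inhibition of test compounds on that plate plus 3 SD, cut at about 49% in these data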
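System: RD-HGA16 CHO cells with stable hTAAR1 and Gα16 | Probe or stimulus: EC80 β-phenethylamine stimulus | Dosing: 3 µM, single point | Times: Dye loading 75 min at 37 °C, then 30 min room temperature | Measured by: Fluo-8 calcium-sensitive fluorescence | Read-out basis: % inhibition of agonist calcium response | Replicates: n of 1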
OX1R antag-1 – OX1R (HCRTR1) antagonists, primary screen, fluorescence, CHO/OX1R cells, Fluo-8 calcium, orexin A. AID 434989, 2010. inhibition, % at 5 µM. 330,000 tested, 0.43% active. Orexin/Hypocretin receptor type 1 (Homo sapiens), O43613. Fluo-8 calcium fluorescence;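 active = inhibition above its plate's threshold, mean inhibition of all tested compounds on the plate plus 3 SD, cut at about 37% in these data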
Target sequence (O43613 whole entry, looked up): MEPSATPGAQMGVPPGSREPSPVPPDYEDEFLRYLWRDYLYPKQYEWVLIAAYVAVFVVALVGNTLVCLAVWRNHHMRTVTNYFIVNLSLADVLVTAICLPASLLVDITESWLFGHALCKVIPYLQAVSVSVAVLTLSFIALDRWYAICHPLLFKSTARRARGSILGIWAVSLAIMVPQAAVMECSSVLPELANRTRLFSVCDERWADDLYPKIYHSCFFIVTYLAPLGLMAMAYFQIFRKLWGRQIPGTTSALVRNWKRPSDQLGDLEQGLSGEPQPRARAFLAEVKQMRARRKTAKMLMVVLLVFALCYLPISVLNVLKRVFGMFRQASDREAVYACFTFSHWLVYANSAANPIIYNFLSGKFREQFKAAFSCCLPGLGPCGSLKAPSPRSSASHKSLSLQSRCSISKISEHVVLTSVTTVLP
OX1R antag-2 – antagonists of human orexin 1 receptor (OX1R); 330,000 tested, 1.8% active; OX1R-expressing cells, FRET antagonist read-out; inhibition, % at 6.6 µM; AID 485270, 2010; in the data active = inhibition mostly above about 38%, no sharp cut-off; inactive = mostly below about 40%
OX1R Fluo8 conf – OX1R (HCRTR1) antagonists, confirmation, fluorescence, CHO/OX1R cells, Fluo-8 calcium, orexin A; shares compounds with OX1R antag-1; orexin A calcium Fluo-8 fluorescence; 1,100 tested, 38% active; inhibition, % at 5 µM; AID 492963, 2010; in the data active = inhibition above about 29%
CHO Ca counter – ATP-evoked calcium inhibition in parental CHO, counter-screen for OX1R antagonist project, cell-based, fluorescence, CHO-K1, triplicate. shares compounds with OX1R antag-1. ATP-induced calcium, Fluo-8 fluorescence. inhibition, % at 5.6 µM. 1,100 tested, 9.3% active. AID 492965, 2010;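 active = inhibition above a per-plate limit, the mean inhibition of that plate's test compounds plus 3 SD, cut at about 25% in these data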
OX1R HTRF confirm – OX1R (HCRTR1) antagonists, confirmation, cell-based, HTRF; shares compounds with OX1R antag-2; inhibition, % at 6.6 µM; OX1R-expressing cells, HTRF antagonist assay; 1,800 tested, 49% active; in the data active = inhibition above about 55%;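 also: CHO cells expressing OX1R stimulated with orexin A at about EC80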
CHO-K1 HTRF cnt – signal inhibition in parental CHO-K1 cells, counter-screen for OX1R antagonist project, cell-based, HTRF. shares compounds with OX1R antag-2. HTRF counterscreen. 1,800 tested, 48% active. inhibition, % at 6.6 µM; in the data active = inhibition above about 17%
Each line names hits and unclear results; the compound was inactive in the other large screens (follow-up assays come after a bar, where shown).

Cc1[nH]c2ccc(C(=O)OC(C)C(=O)NC3CCCCC3C)cc2c1C (configuration not stated)	none (no result: GPR7 antagonist) | OX1R Fluo8 conf inactive | CHO Ca counter inactive
CN(Cc1c(C(=O)N/N=C/c2cccs2)nnn1-c1nonc1N)c1ccccc1	OX1R antag-1 55, OX1R antag-2 82 | OX1R Fluo8 conf 32 | CHO Ca counter inactive | OX1R HTRF confirm 89 | CHO-K1 HTRF cnt inactive
CCOC(=O)c1c(C)[nH]c(C(=O)COC(=O)c2cccnc2Cl)c1C	none (no result: GPR7 antagonist)
CCN(CC)S(=O)(=O)c1cc(NC(=O)CSCc2c(C)noc2C)ccc1C	OX1R antag-1 46, OX1R antag-2 74 (no result: GPR7 antagonist) | OX1R Fluo8 conf 36 | CHO Ca counter inactive | OX1R HTRF confirm 80 | CHO-K1 HTRF cnt inactive
CS(=O)(=O)N(CC(=O)N1CCN(Cc2ccc3c(c2)OCO3)CC1)C1CCCCC1	none
COc1cccc(NC(=O)C2CCCN(S(C)(=O)=O)C2)c1 (configuration not stated)	none
CCOC(=O)C1=CC[C@@H](c2cccc(C)c2)N(S(=O)(=O)c2ccc(C)cc2)[C@H]1C(=O)OCC	none (no result: GPR7 antagonist) | OX1R Fluo8 conf inactive | CHO Ca counter inactive
NC(=O)c1cccc2cc3ccccc3cc12	OX1R antag-2 77 | OX1R HTRF confirm inactive | CHO-K1 HTRF cnt inactive
O=C(Nc1cccnc1)c1cc(S(=O)(=O)N2CCOCC2)ccc1Br	none
COC(=O)c1ccccc1COn1c(=O)c[n+]([O-])c2ccccc21	OX1R antag-2 85 | OX1R HTRF confirm inactive | CHO-K1 HTRF cnt 29
Cc1cccc(NC(=O)C2CCCN2C(=O)Oc2ccccc2)c1C (configuration not stated)	none | OX1R Fluo8 conf inactive | CHO Ca counter inactive
Cn1ncc(Cl)c1C(=O)Nc1ccc2c(c1)OCO2	none
Cc1[nH]c2ccccc2c1/C=C/c1nc2ccccc2c(=O)[nH]1	OX1R antag-2 86.8 | OX1R HTRF confirm 74.9 | CHO-K1 HTRF cnt inactive
O=C(NNC1=C(C(=O)C(F)(F)F)CCC1)c1ccc(Br)cc1	none
O=C(CCS(=O)(=O)c1cccc2nonc12)N1CCN(c2ccc(F)cc2)CC1	OX1R antag-2 97.2 | OX1R HTRF confirm inactive | CHO-K1 HTRF cnt 23.5
CN(Cc1c(C(=O)N/N=C/c2cccc(F)c2)nnn1-c1nonc1N)c1ccccc1	OX1R antag-2 57 | OX1R Fluo8 conf 33 | CHO Ca counter inactive | OX1R HTRF confirm 77 | CHO-K1 HTRF cnt inactive
CS(=O)(=O)N1Cc2ccccc2CC1C(=O)O (configuration not stated)	none
CCN(CC)c1ccc(/C=N/NC(=O)c2nnn(-c3nonc3N)c2C(C)C)c(O)c1	OX1R antag-1 59, OX1R antag-2 96 | OX1R Fluo8 conf inactive | CHO Ca counter inactive | OX1R HTRF confirm 69 | CHO-K1 HTRF cnt inactive
NNC(=O)c1cc2c(N3CCC(Cc4ccccc4)CC3)ncnc2s1	none | OX1R Fluo8 conf inactive | CHO Ca counter inactive
Cc1ccc(NC(=O)c2ccc(Cl)c(NC(=O)c3cccs3)c2)cc1	none
COc1cc(C(=O)NCCCN2CCCC2=O)ccc1OCc1ccc(Cl)cc1Cl	none (no result: GPR7 antagonist, CHO parental Ca, OX1R antag-1, OX1R antag-2)
O=C1NC(=S)N/C1=C/c1cccc([N+](=O)[O-])c1	OX1R antag-2 93.5 | OX1R HTRF confirm inactive | CHO-K1 HTRF cnt 39.6
O=C1c2ccccc2S(=O)(=O)c2cc(C(=O)N3CCCC3)ccc21	OX1R antag-2 103.7 (no result: GPR7 antagonist) | OX1R HTRF confirm inactive | CHO-K1 HTRF cnt 69.0
COC(=O)[C@]1(CC(C)C)N[C@H](c2ccc(-c3ccc(F)cc3)c(OC)c2)[C@@H]2C(=O)N(C)C(=O)[C@@H]21	none (no result: GPR7 antagonist)
O=C(O)CN(Cc1ccccc1)S(=O)(=O)c1ccc2c(c1)OCCO2	none | OX1R Fluo8 conf inactive | CHO Ca counter inactive
COc1cc(/C=N/NC(=O)c2ccccc2O)ccc1OC(=O)CC1SC(=O)NC1=O (configuration not stated)	OX1R antag-2 96 | OX1R HTRF confirm inactive | CHO-K1 HTRF cnt inactive
Nc1c(-c2ccccc2)c(CN2CCOCC2)nn1-c1cccc([N+](=O)[O-])c1	OX1R antag-2 85 | OX1R HTRF confirm inactive | CHO-K1 HTRF cnt 29
Cc1cc(=O)[nH]c(N/N=C/c2c(C)oc3ccccc23)n1	OX1R antag-2 76.9 | OX1R HTRF confirm 84.9 | CHO-K1 HTRF cnt inactive
Cc1cc(-c2ccc(N3CCOCC3)cc2)nc2ccccc12	OX1R antag-2 91 | OX1R Fluo8 conf 54 | CHO Ca counter inactive | OX1R HTRF confirm 93 | CHO-K1 HTRF cnt inactive
COc1ccc(Cl)cc1NC(=O)NCC1CCN(C(=O)OC(C)(C)C)CC1	none
Cc1ccc(C(=O)Oc2cc(N)n(S(=O)(=O)c3ccc(F)cc3)n2)cc1	none
CC1(C)OC2COC(c3[nH]nc4c(=O)[nH]c(=O)[nH]c34)C2O1 (configuration not stated)	none (no result: GPR7 antagonist, CHO parental Ca, OX1R antag-1, OX1R antag-2)
Oc1cccc(C2c3[nH]c4ccccc4c3CCN2Cc2ccc3c(c2)CCO3)c1 (configuration not stated)	none
CCCOc1ccc(-c2c(C(=O)N/N=C/c3cccs3)nnn2-c2nonc2N)cc1	none (no result: TAAR1 ag, TAAR1 antagonist)
Cc1cc(NC(=O)CCC(=O)N(CC(=O)NC2CCCC2)Cc2cccs2)no1	none
CC(NC(C)c1ccccc1Cl)C(=O)Nc1cccc(S(=O)(=O)N2CCCCC2)c1 (configuration not stated)	OX1R antag-1 89, OX1R antag-2 88 (no result: GPR7 antagonist) | OX1R Fluo8 conf 80 | CHO Ca counter inactive | OX1R HTRF confirm 89 | CHO-K1 HTRF cnt inactive

Screening data deposited in PubChem BioAssay by The Scripps Research Institute Molecular Screening Center.
